The source made the active and inactive calls. No cut-off for these calls is given here.

The target in data set [1] is Epidermal growth factor receptor (Homo sapiens) (UniProt P00533). Briefly: Inhibition of EGFR autophosphorylation in human A431 cells at 0.1 uM. The format is cell-based. Conditions: A-431. An outline of the steps:
(§1)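 A431 cells grown to about 70% confluence, serum-starved 24 h, then given compound (0.1–5 µM) for 2 h and stimulated with EGF 20 ng/mL for 5 min. Lysates loaded at equal total protein (BCA), run on 8% SDS-PAGE and blotted to PVDF. Probed with anti-phosphotyrosine PY20 and an HRP anti-mouse secondary, detected by ECL. Bands quantified against controls with and without EGF, no drug.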

Data set [2] has the same target. Briefly: Inhibition of EGFR autophosphorylation in human A431 cells at 1 uM. The format is cell-based. The following applies: A-431. An outline of the steps: as §1
The test system of data set [3] is A-431. The data set is described as follows: Growth inhibition of human A431 cells by MTT assay. The data set is classed as functional, cell-based. An outline of the steps:
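A431 cells kept in high-glucose D-MEM with 10% foetal calf serum, 37 °C, 5% CO2. Plated at 3×10^3 cells/well and grown 24 h, then exposed to 1–50 µM compound (4 replicates) for 24, 48 and 72 h. MTT 1 mg/mL in phenol-red-free RPMI for 4 h, isopropanol solubilisation, A540 against 620 nm reference. % of untreated control plotted semi-log against concentration; IC50 read from the curve.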
Background: Formazan colour is commonly taken as a measure of viable cells.

The test system of data set [4] is Liver. Briefly: Biodistribution in CD1 mouse liver at 175 to 200 kBq, iv after 4 hrs. The format is ADME, organism-based. Conditions: in vivo. In a few lines: (§2)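 Female CD-1 mice (20-25 g, groups of 5) given the radioiodinated compound via tail vein, 175-200 kBq in saline (100 µL) with 0.1% Tween 20. Injected dose taken as syringe activity before minus after. Killed at 1 and 4 h; organs removed, weighed and gamma-counted. Values are % ID per total organ, mean ± SD.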

Data set [5] deals with Thyroid gland. The data set is described as follows: Biodistribution in CD1 mouse thyroid at 175 to 200 kBq, iv after 4 hrs. The data set is classed as ADME, organism-based. The following applies: in vivo. An outline of the steps:
as §2

A short description of data set [6]: Partition coefficient, log P at pH 7.4. The data set is classed as physicochemical. The following applies: octanol/water. An outline of the steps:
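Shake-flask method with back-extraction. Radiotracer placed in mutually saturated octanol and PBS pH 7.4, vortexed and centrifuged (3000 rpm, 10 min, rt). Both phases gamma-counted. 0.5 mL of octanol re-extracted against an equal volume of PBS and counting repeated. log P is taken from the octanol/buffer count ratio.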

The subject of data set [7] is Liver. Briefly: Biodistribution in CD1 mouse liver at 175 to 200 kBq, iv after 1 hr. Conditions: in vivo. The format is ADME, organism-based. In a few lines: as §2
In data set [8] the test system is Stomach. The data set is described as follows: Biodistribution in CD1 mouse stomach at 175 to 200 kBq, iv after 4 hrs. The format is ADME, organism-based. Conditions: in vivo. An outline of the steps: as §2
The subject of data set [9] is Serum. The data set is described as follows: Protein binding in human serum. The format is ADME, cell-free. An outline of the steps: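 Radioiodinated tracer (≈370 kBq) incubated in 1 mL fresh human serum at 37 °C. Duplicate 100 µL samples taken at 15 min, 1, 2, 4 and 21 h. Proteins precipitated with 200 µL ethanol, cooled to 4 °C and centrifuged. Pellet washed with ethanol and gamma-counted. Pellet activity is expressed as % of total activity.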

Data set [10] deals with Thyroid gland. The data set is described as follows: Biodistribution in CD1 mouse thyroid at 175 to 200 kBq, iv after 1 hr. The data set is classed as ADME, organism-based. Conditions: in vivo. In a few lines:
as §2

In data set [11] the test system is Stomach. The data set is described as follows: Biodistribution in CD1 mouse stomach at 175 to 200 kBq, iv after 1 hr. The format is ADME, organism-based. The following applies: in vivo. An outline of the steps:
as §2

Chain of Epidermal growth factor receptor (Homo sapiens) (P00533 whole entry): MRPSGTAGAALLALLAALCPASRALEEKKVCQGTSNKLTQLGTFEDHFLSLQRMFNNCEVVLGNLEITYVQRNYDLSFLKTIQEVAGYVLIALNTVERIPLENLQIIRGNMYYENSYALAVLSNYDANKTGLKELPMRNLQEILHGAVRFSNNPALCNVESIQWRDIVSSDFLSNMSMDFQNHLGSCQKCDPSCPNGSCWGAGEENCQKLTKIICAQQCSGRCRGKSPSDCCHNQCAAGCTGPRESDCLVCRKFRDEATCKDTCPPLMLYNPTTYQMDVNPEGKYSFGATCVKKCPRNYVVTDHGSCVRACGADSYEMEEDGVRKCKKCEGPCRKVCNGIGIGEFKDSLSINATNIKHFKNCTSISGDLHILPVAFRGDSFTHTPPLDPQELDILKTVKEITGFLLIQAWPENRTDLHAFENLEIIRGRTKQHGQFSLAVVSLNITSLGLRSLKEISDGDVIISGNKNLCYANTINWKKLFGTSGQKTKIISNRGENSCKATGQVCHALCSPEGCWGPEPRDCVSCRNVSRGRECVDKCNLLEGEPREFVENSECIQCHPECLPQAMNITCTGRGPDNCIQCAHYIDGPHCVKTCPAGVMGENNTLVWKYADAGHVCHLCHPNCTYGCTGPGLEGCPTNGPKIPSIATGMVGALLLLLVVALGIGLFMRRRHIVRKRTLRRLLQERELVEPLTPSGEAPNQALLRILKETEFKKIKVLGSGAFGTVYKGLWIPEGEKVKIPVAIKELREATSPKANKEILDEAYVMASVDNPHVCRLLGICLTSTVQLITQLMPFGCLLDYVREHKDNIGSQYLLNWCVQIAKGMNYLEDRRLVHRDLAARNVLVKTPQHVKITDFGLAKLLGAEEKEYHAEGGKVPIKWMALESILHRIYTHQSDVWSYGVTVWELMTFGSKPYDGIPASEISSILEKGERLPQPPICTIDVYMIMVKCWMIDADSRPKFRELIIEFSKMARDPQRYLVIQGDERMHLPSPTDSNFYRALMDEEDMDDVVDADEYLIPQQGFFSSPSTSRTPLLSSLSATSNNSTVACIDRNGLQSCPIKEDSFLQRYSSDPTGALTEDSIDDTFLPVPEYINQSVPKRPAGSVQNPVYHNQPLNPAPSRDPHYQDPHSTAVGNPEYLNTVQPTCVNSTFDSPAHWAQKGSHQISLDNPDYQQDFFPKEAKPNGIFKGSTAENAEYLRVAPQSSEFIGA

Consider `O=C(CCBr)Nc1ccc2ncnc(Nc3ccc(F)c(Cl)c3)c2c1`, for which, in data set [1], the outcome was Active. In data set [2], the inhibition (commonly the share of the control response that was lost under treatment) turned out to be 100%. Besides, the IC50 (in general, the concentration that gives 50% inhibition) in data set [3] worked out at 3000 nM.
In the case of `O=C(CC[125I])Nc1ccc2ncnc(Nc3ccc(F)c(Cl)c3)c2c1`, the Drug uptake turned out to be 2.3 %ID in data set [4]; 13.2 %ID in [5]; 6.1 %ID in data set [7]; 3.9 %ID in [8]; 5.7 %ID in [10]; 35.2 %ID in [11]. Besides, in [6], the logD – broadly, lipophilicity at a set pH, counting ionised and neutral species – came to 2.25. The compound further returned an Activity in data set [9] of 6%.
In [2], `Nc1ccc2ncnc(Nc3ccc(F)c(Cl)c3)c2c1` yielded an inhibition of 95%. In addition, the IC50 in data set [3] came out at 25000 nM.
For `O=C(CCI)Nc1ccc2ncnc(Nc3ccc(F)c(Cl)c3)c2c1`, in data set [1], the outcome was Active. For the same compound, the inhibition in data set [2] came out at 100%. In data set [3], this compound had an IC50 of 2000 nM.

The values above are taken from ChEMBL document CHEMBL1148017, “Radioiodination of new EGFR inhibitors as potential SPECT agents for molecular imaging of breast cancer” (Bioorg Med Chem, 2007).
